Six molecules from ChEMBL document CHEMBL1138426, “Synthesis and DNA-binding ability of C2R-fluoro substituted DC-81 and its dimers” (Bioorg Med Chem Lett, 2007) can be followed below.

Experiment [1] relates to DNA. In words: Binding affinity to calf thymus DNA at 1:5 (compound:DNA) molar ratio in pH 7.0, 37 degC after 18 hrs by thermal denaturation study. The settings on record: Bos taurus. In kind it is nucleic-acid assay. The essentials: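 Thermal denaturation of calf thymus DNA at pH 7.00 ± 0.01. The buffer was aqueous sodium phosphate (10 mM sodium phosphate + 1 mM EDTA). DNA was 100 μM and compound 20 μM, a 1:5 molar ratio. The mix was incubated at 37 °C for 0, 18 or 36 h before melting. ΔTm is the shift from the Tm of DNA alone (mean of 10 determinations), ±0.1–0.2 °C.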

Experiment [2] deals with DNA. As to the kind of experiment: Binding affinity to calf thymus DNA at 1:5 (compound:DNA) molar ratio in pH 7.0, 37 degC after 36 hrs by thermal denaturation study. As to conditions: Bos taurus.

As a reminder, the ΔTm is the shift of the melting midpoint relative to a reference. Turning to `COc1cc2c(cc1OCCCOc1cc3c(cc1OC)C(=O)N1C[C@H](F)C[C@H]1C=N3)N=C[C@@H]1C[C@@H](F)CN1C2=O`, the ΔTm in the experiment with DNA [1] worked out at 5.2 °C; in the experiment on DNA [2], 6.2 °C.
In the case of `COc1cc2c(cc1O)N=C[C@@H]1C[C@@H](F)CN1C2=O`, the ΔTm in the experiment on DNA [1] is 2.1 °C; with DNA [2] it was 2.3 °C.
The like results for `COc1cc2c(cc1OCCCCOc1cc3c(cc1OC)C(=O)N1C[C@H](F)C[C@H]1C=N3)N=C[C@@H]1C[C@@H](F)CN1C2=O` were, in that order, 12.4 °C and 14 °C.
Take `COc1cc2c(cc1OCCCOc1cc3c(cc1OC)C(=O)N1CCC[C@H]1C=N3)N=C[C@@H]1CCCN1C2=O`: in the experiment on DNA [1], the ΔTm stood at 15.1 °C.
In the case of `COc1cc2c(cc1O)N=C[C@@H]1CCCN1C2=O`, the ΔTm with DNA [1] and in the experiment with DNA [2] was 0.7 °C throughout.
Consider `COc1cc2c(cc1OCCCCCOc1cc3c(cc1OC)C(=O)N1C[C@H](F)C[C@H]1C=N3)N=C[C@@H]1C[C@@H](F)CN1C2=O`, for which the ΔTm in the experiment on DNA [1] came to 16.9 °C; with DNA [2], 18.8 °C.
